Data reported in ChEMBL document CHEMBL1149161, “Design, synthesis, and biological evaluation of substituted 2-cyclohexyl-4-phenyl-1H-imidazoles: potent and selective neuropeptide Y Y5-receptor antagonists” (J Med Chem, 2004).

What was measured:
[1] = Inhibition of […] binding to recombinant human chimeric NPY5/NPY1 receptor expressed in Sf9 cells
In short: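 Membranes from Sf9 cells expressing the human chimeric NPY5/NPY1 receptor, in 50 mM Tris-HCl pH 7.4 with 5 mM KCl, 120 mM NaCl, 2 mM CaCl2, 1 mM MgCl2 and 0.1% BSA. Membranes (5–50 µg) competed against 0.050 nM porcine [125I]PYY for 2 h at room temperature. Nonspecific binding was defined with 1 µM human NPY. Filtration and gamma counting followed; Ki came from a Hill fit; mean of n = 2-3 ± SEM.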

[2] = Maximum plasma concentration after oral dosing in rat; type: ADME, organism-based; set-up: route oral
In short: (§1)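 Sprague–Dawley rats received a single 20 mg/kg oral gavage dose in 20% vitamin E/water (n = 3). Blood was sampled from predose to 24 h. Heparinized plasma was precipitated with acetonitrile and analyzed by LC. Bioavailability was set against a 3 mg/kg iv dose (n = 2).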

[3] = Plasma clearance of the compound; type: ADME, organism-based
In short: (§2)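 Sprague–Dawley rats received a single 3 mg/kg iv catheter dose in 50% PEG/water (n = 2). Blood was sampled at predose and from 5 min to 24 h. Heparinized plasma was precipitated with acetonitrile and analyzed by LC.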

[4] = Volume of distribution at steady state; type: ADME, organism-based; conditions: in vivo; read-out: Vss; in short: as §2
[5] = Oral half life of the compound; type: ADME, organism-based; conditions: in vivo; in short: as §1
[6] = tested on: Rattus norvegicus; assay: Oral bioavailability after peroral administration in rats; type: organism-based; in short: as §1
[7] = tested on: COS-7; assay: Percentage block at hERG Voltage-gated potassium channel (subunit Kv11.1) expressed in COS7 cells by electrophysiological whole cell assay (300 nM); type: cell-based; conditions: Homo sapiens

Row | Structure (SMILES) | Ki [1] [nM] | other results
1 | C[C@H](O)CNC(=O)[C@H]1CC[C@H](c2nc(-c3cccc(C(F)(F)F)c3)c[nH]2)CC1 | 31 | –
2 | O=C(NCCCO)[C@H]1CC[C@H](c2nc(-c3cccc(C(F)(F)F)c3)c[nH]2)CC1 | 185 | –
3 | NCCNC(=O)[C@H]1CC[C@H](c2nc(-c3cccc(C(F)(F)F)c3)c[nH]2)CC1 | 915 | –
4 | CC(C)(CO)NC(=O)[C@H]1CC[C@H](c2nc(-c3cccc(C(F)(F)F)c3)c[nH]2)CC1 | 2.8 | Cmax [2]: 714 ng/mL; clearance [3]: 50 mL/min/kg; Vd [4]: 6 L/kg; half-life [5]: 13 h; bioavailability [6]: 36%
5 | CC(=O)NNC(=O)[C@H]1CC[C@H](c2nc(-c3cccc(C(F)(F)F)c3)c[nH]2)CC1 | 1.4 | –
6 | O=C(NCCO)[C@H]1CC[C@H](c2nc(-c3cccc(C(F)(F)F)c3)c[nH]2)CC1 | 11 | –
7 | FC(F)(F)c1cccc(-c2c[nH]c(-c3ccccc3)n2)c1 | 2.5 | –
8 | O=S(=O)(NC[C@H]1CC[C@H](c2nc(-c3cccc(C(F)(F)F)c3)c[nH]2)CC1)c1ccccc1 | 0.2 | inhibition [7]: 87%
9 | CN(C[C@H]1CC[C@H](c2nc(-c3cccc(C(F)(F)F)c3)c[nH]2)CC1)S(=O)(=O)c1ccccc1 | 1.3 | inhibition [7]: 85%
10 | COCCNC(=O)[C@H]1CC[C@H](c2nc(-c3cccc(C(F)(F)F)c3)c[nH]2)CC1 | 99 | –
11 | O=C(NS(=O)(=O)c1ccccc1)[C@H]1CC[C@H](c2nc(-c3cccc(C(F)(F)F)c3)c[nH]2)CC1 | 31 | –
12 | C[C@@H](O)CNC(=O)[C@H]1CC[C@H](c2nc(-c3cccc(C(F)(F)F)c3)c[nH]2)CC1 | 8 | –
13 | CC(=O)CNC(=O)[C@H]1CC[C@H](c2nc(-c3cccc(Br)c3)c[nH]2)CC1 | 10 | –
14 | FC(F)(F)c1cccc(-c2c[nH]c(C3CCCCC3)n2)c1 | 6 | –
